Screens: PubChem BioAssay, NMMLSC
MEKK3 PB1 HTS – raises or lowers MEK5 binding to the human MEKK3 PB1 domain; Q99759; bead-based flow cytometry, Alexa488-MEK5 binding to MEKK3; actives lie on both sides; 0 = blocked by unlabeled MEK5, 100 = vehicle; binding response (% of control), % at 10 µM; hit rate 1.4% among 290,000;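 active = binding response more than 3 SD above or below the average of its plate-row segment, actives on both sides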;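 note: Alexa488 bead fluorescence after subtracting the streptavidin-only scavenger bead signal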
ABCB1 block – human ABCB1 inhibition, ABCG2 as counter-screen; hit rate 0.067% among 190,000; inhibition, % at 6.6 µM; P08183; CCRF-Adr cells, JC-1 efflux, flow cytometry; in the data active = inhibition above about 40%;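 note: 0% = vehicle and 100% = reference inhibitor; higher value means more JC-1 retained so stronger ABCB1 efflux block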
Target sequence (P08183 whole entry, looked up): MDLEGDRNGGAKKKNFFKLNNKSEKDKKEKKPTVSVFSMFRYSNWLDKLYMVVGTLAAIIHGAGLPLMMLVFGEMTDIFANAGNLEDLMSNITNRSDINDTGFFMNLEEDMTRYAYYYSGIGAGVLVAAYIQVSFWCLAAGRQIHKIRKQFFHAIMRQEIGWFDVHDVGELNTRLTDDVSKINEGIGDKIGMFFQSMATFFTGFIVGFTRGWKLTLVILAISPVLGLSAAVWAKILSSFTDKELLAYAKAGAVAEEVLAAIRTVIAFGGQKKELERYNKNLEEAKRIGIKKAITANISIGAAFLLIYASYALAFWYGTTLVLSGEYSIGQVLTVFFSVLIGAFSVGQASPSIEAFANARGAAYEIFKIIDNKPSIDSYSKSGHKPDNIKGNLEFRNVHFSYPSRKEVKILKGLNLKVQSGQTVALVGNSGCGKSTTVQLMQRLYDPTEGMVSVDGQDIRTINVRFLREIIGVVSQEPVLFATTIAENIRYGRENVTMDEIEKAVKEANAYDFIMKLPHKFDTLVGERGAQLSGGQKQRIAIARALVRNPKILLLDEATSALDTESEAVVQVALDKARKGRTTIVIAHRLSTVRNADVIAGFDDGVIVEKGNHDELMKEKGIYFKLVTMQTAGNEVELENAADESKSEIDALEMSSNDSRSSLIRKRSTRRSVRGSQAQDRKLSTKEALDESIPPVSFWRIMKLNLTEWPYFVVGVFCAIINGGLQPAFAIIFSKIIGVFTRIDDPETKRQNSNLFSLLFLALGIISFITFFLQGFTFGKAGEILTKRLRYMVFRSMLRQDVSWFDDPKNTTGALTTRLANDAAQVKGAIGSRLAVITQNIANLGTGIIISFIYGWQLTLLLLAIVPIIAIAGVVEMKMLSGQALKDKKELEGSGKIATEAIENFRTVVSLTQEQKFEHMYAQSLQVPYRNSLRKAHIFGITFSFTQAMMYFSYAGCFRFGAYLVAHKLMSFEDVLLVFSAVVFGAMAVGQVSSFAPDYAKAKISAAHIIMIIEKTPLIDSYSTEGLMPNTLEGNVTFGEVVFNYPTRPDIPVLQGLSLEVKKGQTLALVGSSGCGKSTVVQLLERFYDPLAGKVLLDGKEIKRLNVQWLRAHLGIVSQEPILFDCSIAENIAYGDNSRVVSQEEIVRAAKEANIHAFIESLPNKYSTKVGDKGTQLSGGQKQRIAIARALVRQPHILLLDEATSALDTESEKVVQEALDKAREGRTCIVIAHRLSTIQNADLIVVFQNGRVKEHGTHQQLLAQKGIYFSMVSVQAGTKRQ
ABCG2 block – blocks JC-1 efflux by human ABCG2 transporter; inhibition, % at 6.6 µM; hit rate 0.1% among 190,000; IgMXP3 cells, flow cytometry;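 active = inhibition above 80%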;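 note: 0% = DMSO and 100% = nicardipine control wells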
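Test system: ABCG2 IgMXP3 and barcoded ABCB1 CCRF-Adr cell mix; Schedule: cells with compound and JC-1, 10 min at 25 °C, rotating, no wash; Technique: flow cytometry of retained JC-1 fluorescence; Measure: % inhibition of efflux relative to nicardipine and DMSO; Controls: nicardipine high and DMSO low controls.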
Efflux pump inh – inhibitors of Candida antifungal efflux pumps expressed in yeast; hit rate 0.44% among 330,000; S. cerevisiae Candida pump triplex, Nile Red efflux; inhibition, % at 10 µM; AID 485275;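 active = plate passing quality check with inhibition over a set limit, or well fluorescence over plate mean plus 4 SD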;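 note: Nile Red retained in pooled yeast measured as flow cytometry median fluorescence; 0% = buffer negative control and 100% = Enniatin B positive control; higher means more Nile Red kept so more efflux inhibition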
MEKK2mut PB1 HTS – signal of MEK5 binding to mutant human MEKK2 PB1 domain. bead flow cytometry, Alexa488-MEK5 binding to MEKK2 mutant. percent response, % at 10 µM. hit rate 0.35% among 290,000; in the data active = percent response above about 24%, passing the limit was not always enough
MEKK2 WT-MEK5 – raises or lowers MEK5 binding to wildtype human MEKK2 PB1 domain; hit rate 1.1% among 290,000; binding response (% of control), % at 10 µM; bead flow cytometry, Alexa488-MEK5 binding to MEKK2 WT; actives lie on both sides; in the data active = binding response below about 67% or above about 130%
MEKK2wt confirm – raises or lowers MEK5 binding to wildtype human MEKK2, retest; shares compounds with MEKK3 PB1 HTS; bead flow cytometry, Alexa488-MEK5 binding to MEKK2 WT; actives lie on both sides; binding response (% of control), % at 10 µM; hit rate 2.4% among 5,900; in the data active = binding response below about 16% or above about 210%; inactive = in between
MEKK2mut confirm – signal of MEK5 binding to mutant human MEKK2, retest | bead flow cytometry, Alexa488-MEK5 binding to MEKK2 mutant | hit rate 2% among 5,900 | shares compounds with MEKK3 PB1 HTS | percent response, % at 10 µM; in the data active = percent response mostly above about 71%, no sharp cut-off; inactive = mostly below about 38%;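 note: higher means compound restores mutant binding toward wildtype level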
MEKK3-MEK5 inh – confirmation of inhibitors of MEK5 binding to human MEKK3; AID 1894; hit rate 1.8% among 5,900; shares compounds with MEKK3 PB1 HTS; binding response (% of control), % at 10 µM; bead flow cytometry, Alexa488-MEK5 binding to MEKK3; stronger effect = lower value;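 active = binding response below 72% of control, or above a set upper limit, though filed actives all read lower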;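 note: 100% = DMSO only wells and 0% = binding blocked by excess unlabeled MEK5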
Numbers without * were called inactive; [ ] = dose if it differs, or a comment. This is a sample that favours compounds with a hit; in the whole collection about 2.5% have one here.

How did CC(=O)NCc1ccc(S(=O)(=O)N/N=C/c2ccccc2)cc1 do in these assays?
MEKK3 PB1 HTS: 106; ABCB1 block: 0; ABCG2 block: 1; Efflux pump inh: 0; MEKK2mut PB1 HTS: -1; MEKK2 WT-MEK5: 101

What do the screens show for `COc1ccccc1OCCCOc1c(Cl)cc(C)cc1Cl`?
MEKK3 PB1 HTS: 134*; ABCB1 block: 1; ABCG2 block: 21; Efflux pump inh: 0; MEKK2mut PB1 HTS: 0; MEKK2 WT-MEK5: 108; MEKK2wt confirm: 107; MEKK2mut confirm: 1; MEKK3-MEK5 inh: 105

How did CC(=O)Nc1ccc(S(=O)(=O)Nc2ccccc2C(=O)N2CCCCC2)cc1 do in these assays?
MEKK3 PB1 HTS: 101; Efflux pump inh: 1; MEKK2mut PB1 HTS: -4; MEKK2 WT-MEK5: 97

How did O=C(Nc1cccc(NS(=O)(=O)c2ccc(S(=O)(=O)NC3CC3)cc2)c1)c1ccccn1 do in these assays?
MEKK3 PB1 HTS: 124*; ABCB1 block: 0; ABCG2 block: 2; Efflux pump inh: 0; MEKK2mut PB1 HTS: 5; MEKK2 WT-MEK5: 114; MEKK2wt confirm: 101; MEKK2mut confirm: 1; MEKK3-MEK5 inh: 108

What do the screens show for `Cc1cccn2c(=O)c3cc(C(=O)NC4CCCC4)sc3nc12`?
MEKK3 PB1 HTS: 103; Efflux pump inh: 0; MEKK2mut PB1 HTS: 2; MEKK2 WT-MEK5: 109

What do the screens show for `Cc1c(CN(C)C)c2c(n1Cc1ccccc1)C(=O)c1ccc(Br)cc1-2`?
MEKK3 PB1 HTS: 89; ABCB1 block: 0; ABCG2 block: -1; Efflux pump inh: 0; MEKK2mut PB1 HTS: 17; MEKK2 WT-MEK5: 139*; MEKK2wt confirm: 133; MEKK2mut confirm: 21; MEKK3-MEK5 inh: 108

How did NNC(=O)[C@@H]1C[C@@H]1c1ccccc1 do in these assays?
MEKK3 PB1 HTS: 153*; ABCB1 block: 0; ABCG2 block: -1; Efflux pump inh: 0; MEKK2mut PB1 HTS: 0; MEKK2 WT-MEK5: 111; MEKK2wt confirm: 84; MEKK2mut confirm: -13; MEKK3-MEK5 inh: 84

What do the screens show for `CCc1nc(N2CCN(C(C)=O)CC2)c2c3c(sc2n1)CC(C(C)(C)C)CC3` (centres undefined)?
MEKK3 PB1 HTS: 101; Efflux pump inh: 0; MEKK2mut PB1 HTS: 4; MEKK2 WT-MEK5: 107

What do the screens show for `CCc1nccn1-c1cc(C(C)(C)C)nc2c(-c3ccc(Cl)cc3)cnn12`?
MEKK3 PB1 HTS: 151*; ABCB1 block: 0; ABCG2 block: 0; Efflux pump inh: 1; MEKK2mut PB1 HTS: 1; MEKK2 WT-MEK5: 110; MEKK2wt confirm: 102; MEKK2mut confirm: 0; MEKK3-MEK5 inh: 99

Results for Cc1ccc(NC(=O)C2(S(=O)(=O)c3ccc(Cl)cc3)CC2)cc1 ?
MEKK3 PB1 HTS: 102; Efflux pump inh: 0; MEKK2mut PB1 HTS: 2; MEKK2 WT-MEK5: 101

How did CC(NC(=O)Nc1ccc(Cl)c(Cl)c1)C(c1ccccc1)N1CCOCC1 (centres undefined) do in these assays?
MEKK3 PB1 HTS: 139*; ABCB1 block: 1; ABCG2 block: 6; Efflux pump inh: 0; MEKK2mut PB1 HTS: 0; MEKK2 WT-MEK5: 110; MEKK2wt confirm: 110; MEKK2mut confirm: 0; MEKK3-MEK5 inh: 104

How did Cc1cc(C)c2nc(NCCCNC(=S)NCCCN(C)C)c(C#N)cc2c1 do in these assays?
MEKK3 PB1 HTS: 97; ABCB1 block: 0; ABCG2 block: 3; Efflux pump inh: 0; MEKK2mut PB1 HTS: 37; MEKK2 WT-MEK5: 164*; MEKK2wt confirm: 165; MEKK2mut confirm: 42; MEKK3-MEK5 inh: 109

Results for O=C(NCCCN1CCCCCC1)C1CC(=O)N(CCc2ccccc2)C1 (centres undefined) ?
MEKK3 PB1 HTS: 81; ABCB1 block: 0; ABCG2 block: 0; Efflux pump inh: 0; MEKK2mut PB1 HTS: 25*; MEKK2 WT-MEK5: 147*; MEKK2wt confirm: 154; MEKK2mut confirm: 25; MEKK3-MEK5 inh: 94

Results for CCOC(=O)NN1C(=O)c2ccccc2NC1c1ccccc1F (centres undefined) ?
MEKK3 PB1 HTS: 100; ABCB1 block: 0; ABCG2 block: 0; Efflux pump inh: 0; MEKK2mut PB1 HTS: 2; MEKK2 WT-MEK5: 100

How did CCOC(=O)Nc1ccc(C(=O)/C=C/c2ccccc2)cc1 do in these assays?
MEKK3 PB1 HTS: 91; Efflux pump inh: 0; MEKK2mut PB1 HTS: -19; MEKK2 WT-MEK5: 96

How did CCN(CC)S(=O)(=O)c1ccc(NC(=S)NC(=O)CC(C)C)cc1 do in these assays?
MEKK3 PB1 HTS: 105; ABCB1 block: 0; ABCG2 block: 2; Efflux pump inh: 0; MEKK2mut PB1 HTS: -3; MEKK2 WT-MEK5: 100

What do the screens show for `COc1ccc(/C=C2\Sc3ccc(C(=O)N4CCc5ccccc5C4)cc3N(C)C2=O)cc1`?
MEKK3 PB1 HTS: 130*; ABCB1 block: 2; ABCG2 block: 2; Efflux pump inh: -1; MEKK2mut PB1 HTS: 0; MEKK2 WT-MEK5: 102; MEKK2wt confirm: 94; MEKK2mut confirm: -7; MEKK3-MEK5 inh: 93

What do the screens show for `Cc1onc(-c2c(Cl)cccc2Cl)c1C(=O)N=C(N)N1CC(C)OC(C)C1` (centres undefined)?
MEKK3 PB1 HTS: 103; Efflux pump inh: 0; MEKK2mut PB1 HTS: -4; MEKK2 WT-MEK5: 93

Results for O=C(NCc1ccc2c(c1)OCO2)C1CCCN1C(=O)Nc1ccc(Cl)cc1 (centres undefined) ?
MEKK3 PB1 HTS: 102; Efflux pump inh: 0; MEKK2mut PB1 HTS: -2; MEKK2 WT-MEK5: 102

How did Cc1ccc(C2CCN(C(=S)NC(C)C)C2)cc1 (centres undefined) do in these assays?
MEKK3 PB1 HTS: 48*[inhibitor]; ABCB1 block: 0; ABCG2 block: 17; Efflux pump inh: 0; MEKK2mut PB1 HTS: -40; MEKK2 WT-MEK5: 58; MEKK2wt confirm: 99; MEKK2mut confirm: 2; MEKK3-MEK5 inh: 101

How did CC(=O)Nc1ccc(NC(=O)C(C)Sc2nnc(-c3ccc4c(c3)OCO4)o2)cc1 (centres undefined) do in these assays?
Efflux pump inh: 0

How did OC[C@@H](O)[C@@H](O[C@@H]1O[C@H](CO)[C@H](O)[C@H](O)[C@H]1O)[C@H](O)[C@@H](O)CO do in these assays?
MEKK3 PB1 HTS: 97; Efflux pump inh: 0; MEKK2mut PB1 HTS: -1; MEKK2 WT-MEK5: 100
